Calls of active or inactive are those of the source. The rule behind the calls is not given here.

One assay relates to Cystic fibrosis transmembrane conductance regulator (Homo sapiens), P13569 [N1303K]. As to the kind of experiment: (§1) Potentiation of CFTR N1303K mutant (unknown origin) expressed in rat FRT cells assessed as increase in VX-770-stimulated chloride current in presence of forskolin by short circuit method. The assay is classed as cell-based.
Chain of Cystic fibrosis transmembrane conductance regulator (Homo sapiens), P13569 [N1303K] (P13569 whole entry N1303K): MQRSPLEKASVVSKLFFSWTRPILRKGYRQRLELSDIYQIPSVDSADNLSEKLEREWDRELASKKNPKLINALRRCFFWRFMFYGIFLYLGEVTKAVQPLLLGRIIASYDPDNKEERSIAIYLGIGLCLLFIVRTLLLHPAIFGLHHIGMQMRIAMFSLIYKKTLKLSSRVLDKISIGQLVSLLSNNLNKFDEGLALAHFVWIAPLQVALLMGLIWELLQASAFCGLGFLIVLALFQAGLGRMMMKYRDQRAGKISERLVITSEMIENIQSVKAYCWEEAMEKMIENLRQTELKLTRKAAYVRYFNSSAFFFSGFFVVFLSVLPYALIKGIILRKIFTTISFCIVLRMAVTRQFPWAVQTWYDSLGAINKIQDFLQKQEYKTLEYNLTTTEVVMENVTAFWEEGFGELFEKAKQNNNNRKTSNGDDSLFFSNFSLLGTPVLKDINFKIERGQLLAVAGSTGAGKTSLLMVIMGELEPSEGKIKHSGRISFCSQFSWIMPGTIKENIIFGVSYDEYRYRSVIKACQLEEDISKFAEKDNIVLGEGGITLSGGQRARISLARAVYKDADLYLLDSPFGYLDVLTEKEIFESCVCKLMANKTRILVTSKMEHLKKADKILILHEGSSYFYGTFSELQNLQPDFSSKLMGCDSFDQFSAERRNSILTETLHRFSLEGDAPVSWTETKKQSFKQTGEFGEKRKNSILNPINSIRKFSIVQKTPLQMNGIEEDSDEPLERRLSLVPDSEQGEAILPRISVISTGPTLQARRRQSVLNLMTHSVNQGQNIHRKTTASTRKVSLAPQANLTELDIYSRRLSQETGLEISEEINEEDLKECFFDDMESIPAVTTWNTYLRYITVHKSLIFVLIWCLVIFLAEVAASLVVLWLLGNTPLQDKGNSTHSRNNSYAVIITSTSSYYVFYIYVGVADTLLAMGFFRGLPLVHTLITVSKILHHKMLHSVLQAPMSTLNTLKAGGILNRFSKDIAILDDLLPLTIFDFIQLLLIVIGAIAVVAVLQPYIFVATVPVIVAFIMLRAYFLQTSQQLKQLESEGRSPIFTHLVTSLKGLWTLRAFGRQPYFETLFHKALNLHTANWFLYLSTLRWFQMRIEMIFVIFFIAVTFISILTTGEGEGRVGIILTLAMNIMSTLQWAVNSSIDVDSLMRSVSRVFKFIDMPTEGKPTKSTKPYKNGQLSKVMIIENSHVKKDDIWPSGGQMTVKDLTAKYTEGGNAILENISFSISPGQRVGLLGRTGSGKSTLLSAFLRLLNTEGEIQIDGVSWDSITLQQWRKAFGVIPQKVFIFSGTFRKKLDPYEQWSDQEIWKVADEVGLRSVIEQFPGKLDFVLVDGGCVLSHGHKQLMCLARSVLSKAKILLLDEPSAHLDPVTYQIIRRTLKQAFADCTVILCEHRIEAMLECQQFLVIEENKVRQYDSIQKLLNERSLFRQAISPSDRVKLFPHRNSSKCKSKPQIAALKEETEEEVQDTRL
Settings: not given
An outline of the steps:
(§2)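 FRT cells stably expressing the mutant CFTR, corrected with 3 μM VX-661 for 18–24 hours, then grown on permeable supports. Short-circuit current at 37 °C in HCO3-buffered solutions with a chloride gradient. Basolateral membrane permeabilized with 250 μg/ml amphotericin B. Additions: 20 μM forskolin, 5 μM VX-770, test compound at a range of concentrations, then 10 μM CFTRinh-172. Concentration dependence n=3, mean ± S.E.M.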
Regarding `COc1ccc2c(c1)c1c(n2C)C2(CCN(Cc3ccc(F)cc3F)CC2)NCC1`, the outcome was inactive.

On to `COc1ccc2[nH]cc(CCNC3CCN(Cc4ccccc4)CC3)c2c1`, for which the result was inactive.

On to `COc1ccc2[nH]c3c(c2c1)CCN[C@@]31CCN2Cc3ccccc3C[C@H]2C1` (racemic), for which the outcome was inactive.

With `COc1ccc2[nH]c3c(c2c1)CCNC31CCN(Cc2ccc(C(C)(C)C)cc2)CC1`, the outcome was inactive.

Turning to `COc1ccc2[nH]c3c(c2c1)CCNC31CCNCC1`, the outcome was inactive.

Take `COc1ccc2[nH]c3c(c2c1)CCNC31CCCN(Cc2ccc(F)cc2F)C1` (configuration not stated): the result was inactive.

For the molecule `COc1ccc2[nH]c3c(c2c1)CCNC31CCN(Cc2ccc(F)cc2F)C1` (configuration not stated), the result was inactive.

For another assay, the target named is Cystic fibrosis transmembrane conductance regulator (Homo sapiens, UniProt P13569, N1303K). The assay is described as §1. The assay is classed as cell-based.
Chain of Cystic fibrosis transmembrane conductance regulator (P13569 whole entry N1303K): as above
Settings: not given
In outline: as §2
By EC50 is commonly meant the midpoint of the concentration-response curve. With `COc1ccc2[nH]c3c(c2c1)CCNC31CCCN(Cc2ccc(F)cc2F)CC1` (configuration not stated), the EC50 was determined as 20 µM.

As to `Fc1ccc(CN2CCC3(CC2)NCCc2c3[nH]c3ccc(Br)cc23)c(F)c1`, the EC50 is 21 µM.

On to `COc1ccc2[nH]c3c(c2c1)CCNC31CCN(Cc2cc(F)cc(F)c2)CC1`, for which the concentration giving a half-maximal response (EC50) was 11.1 µM.

For `COc1ccc2[nH]c3c(c2c1)CCNC31CCN(Cc2cc(F)cc(Cl)c2)CC1`, the EC50 was found to be 2.5 µM.

As to `COc1ccc2[nH]c3c(c2c1)CCNC31CCN(Cc2ccc([N+](=O)[O-])cc2F)CC1`, the 50% effective concentration (EC50) worked out at 5.9 µM.

Take `COc1ccc2[nH]c3c(c2c1)CCNC31CCN(Cc2ccc(Br)cc2F)CC1`: the EC50 was 1.6 µM.

On to `COc1ccc2[nH]c3c(c2c1)CCNC31CCN(Cc2cc(Cl)ccc2[N+](=O)[O-])CC1`, for which the concentration giving a half-maximal response (EC50) was determined as 7.1 µM.

In the case of `COc1ccc2[nH]c3c(c2c1)CCNC31CCN(Cc2ccc(Cl)cc2Cl)CC1`, the EC50 stood at 1.8 µM.

Turning to `COc1ccc2[nH]c3c(c2c1)CCNC31CCN(Cc2ccccc2Cl)CC1`, the EC50 was 2.2 µM.

On to `COc1ccc2[nH]c3c(c2c1)CCNC31CCN(C(C)c2ccccc2)CC1` (configuration not stated), for which the concentration for a half-maximal effect (EC50) came out at 20 µM.

Consider `COc1ccc2[nH]c3c(c2c1)CCNC31CCN(Cc2cccnc2)CC1`, for which the EC50 is 17 µM.

Turning to `COc1ccc2[nH]c3c(c2c1)CCNC31CCN(Cc2ccc(Br)c(F)c2)CC1`, the EC50 stood at 1.8 µM.

As for `COc1ccc2[nH]c3c(c2c1)CCNC31CCN(Cc2ccccn2)CC1`, the 50% effective concentration (EC50) was 11.5 µM.

As for `COc1ccc2[nH]c3c(c2c1)CCNC31CCN(Cc2cccc(F)c2F)CC1`, the concentration for a half-maximal effect (EC50) was found to be 13.6 µM.

As for `COc1ccc2[nH]c3c(c2c1)CCNC31CCN(Cc2c(F)ccc(Cl)c2F)CC1`, the EC50 is 4.5 µM.

`COc1ccc2[nH]c3c(c2c1)CCNC31CCN(Cc2ccc(F)c(F)c2)CC1`: the concentration giving a half-maximal response (EC50) is 11 µM.

Turning to `COc1ccc2[nH]c3c(c2c1)CCNC31CCN(Cc2cc(F)ccc2F)CC1`, the 50% effective concentration (EC50) came to 11.1 µM.

In the case of `COc1ccc2[nH]c3c(c2c1)CCNC31CCN(Cc2ccc(F)cc2F)CC1`, the half-maximal effective concentration (EC50) was determined as 2 µM.

For `COc1ccc2[nH]c3c(c2c1)CCNC31CCN(Cc2ccccc2)CC1`, the EC50 turned out to be 12.6 µM.

As for `Fc1ccc(CN2CCC3(CC2)NCCc2c3[nH]c3ccccc23)c(F)c1`, the EC50 is 8.2 µM.

As to `COc1ccc2[nH]c3c(c2c1)CCNC31CCN(Cc2ccco2)CC1`, the EC50 amounted to 16.4 µM.

Tested on in the next assay: not listed separately
The assay is described as follows: Potentiation of CFTR I1234del mutant (unknown origin) expressed in rat FRT cells assessed as increase in VX-770-stimulated chloride current in presence of forskolin by short circuit method. To be noted: Homo sapiens. The assay is classed as cell-based. An outline of the steps: as §2
Take `COc1ccc2[nH]c3c(c2c1)CCNC31CCN(Cc2cc(F)c(F)cc2F)CC1`: the EC50 amounted to 0.7 µM.

Another assay concerns Cystic fibrosis transmembrane conductance regulator (Homo sapiens), P13569 [R347P]. As to the kind of experiment: Potentiation of CFTR R347P mutant (unknown origin) expressed in rat FRT cells assessed as effect on VX-770-stimulated chloride current in presence of forskolin by short circuit method. The assay is classed as cell-based.
Chain of Cystic fibrosis transmembrane conductance regulator (Homo sapiens), P13569 [R347P] (P13569 whole entry R347P): as the sequence (P13569 whole entry N1303K) above, with R347P, K1303N counted along it
Settings: not given
In outline: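 R347P-CFTR FRT cells, corrected with 3 μM VX-661 for 18–24 h. Short-circuit current at 37 °C in HCO3-buffered solutions with a chloride gradient. Basolateral membrane permeabilized with 250 μg/ml amphotericin B. Sequential additions: 20 μM forskolin, 5 μM VX-770, 20 μM test compound, then 10 μM CFTRinh-172.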
Take `COc1ccc2[nH]c3c(c2c1)CCNC31CCN(Cc2cc(F)c(F)cc2F)CC1`: the result was inactive.

The next assay deals with 16HBE14o-. The assay is described as follows: Potentiation of CFTR I1234del mutant (unknown origin) expressed in human 16HBE14o- cells assessed as increase in VX-770-stimulated chloride current in presence of forskolin by short circuit method. The assay is classed as cell-based. To be noted: filed as activator. In outline:
(§3)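 Gene-edited 16HBE14o- cells grown on permeable supports; short-circuit current at 37 °C with a chloride gradient in Hepes-buffered solutions. Sequential additions: 20 μM forskolin, 5 μM VX-770, 10 μM test compound, then 10 μM CFTRinh-172. Change in current (ΔIsc) reported as mean ± S.E.M., n = 3.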
Turning to `COc1ccc2[nH]c3c(c2c1)CCNC31CCN(Cc2cc(F)c(F)cc2F)CC1`, the result was Active.

The test system of a further assay is Cystic fibrosis transmembrane conductance regulator (Homo sapiens), P13569 [N1303K]. As to the kind of experiment: Potentiation of CFTR N1303K mutant (unknown origin) expressed in human 16HBE14o- cells assessed as increase in VX-770-stimulated chloride current in presence of forskolin by short circuit method. The assay is classed as cell-based. To be noted: filed as activator. An outline of the steps: as §3
As to `COc1ccc2[nH]c3c(c2c1)CCNC31CCN(Cc2cc(F)c(F)cc2F)CC1`, the outcome was Active.
